Assay results published in publication PMC6447844 (Cancer Science, 2019).
Like-named read-outs stand apart in the source and are kept apart here.

Experiments:
[1] = system: Japanese patients with advanced solid tumors; type: in vivo, human; conditions: for DLT event: one patient
Outline: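 Open-label phase I at two Japanese centres; oral test compound given q.d. or b.i.d. as capsule or tablet in 28-day cycles, escalated by a 2-parameter Bayesian logistic regression model with overdose control. DLT: grade 3 or 4 AE or abnormal laboratory value (CTCAE v4.0), not attributed to disease, intercurrent illness or co-medication, within the first 28 days. MTD: highest dose not expected to cause DLT in >33% of patients.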

[2] = system: MET kinase versus other kinases (panel of 57 human kinases); conditions: cited from earlier work
advanced solid tumors = assay: Tumor assessment by CT/MRI according to RECIST version 1.1; type: in vivo, human; conditions: investigator assessed; eight of 44 patients
[3] = system: Japanese patients with advanced solid tumors; assay: Safety assessment; type: in vivo, human
Outline: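 Patients took oral test compound daily (capsule or tablet, q.d. or b.i.d.) in 28-day cycles until progression, intolerable toxicity or withdrawal. AEs graded by CTCAE v4.0, alongside regular laboratory tests, physical examination, vital signs, weight and periodic ECG. Safety set: patients with at least one dose and at least one valid postbaseline safety assessment.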

MET = conditions: read-out: IC50 (MET, biochemical); cited from earlier work
[4] = system: MET-dependent (amplified/autocrine) tumor models; conditions: at tolerable doses; cited from earlier work
[5] = Plasma pharmacokinetics of capmatinib; type: in vivo, human; conditions: for AUC / Cmax: 400 mg, 400 mg b.i.d., day 15; for AUC: Mean AUCtau; for Cmax: Mean Cmax
[6] = study CINC280X2103; ref data on file; cited from earlier work
[7] = regardless of relationship, all patients, n = 44
[8] = regardless of study drug relationship, all patients
[9] = human, plasma, oral, capsule group
[10] = human, plasma, oral, tablet group

## CNC(=O)c1ccc(-c2cnc3ncc(Cc4ccc5ncccc5c4)n3n2)cc1F [capmatinib]
[1]; escalated up to 400 mg b.i.d. tablet and 600 mg b.i.d. capsule
  MTD: not reached
[1]; 400 mg b.i.d. tablet
  DLT event: grade 3 depression
[1]; 600 mg b.i.d. capsule
  DLT event: grade 2 suicidal ideation
[1]; tablet formulation, single agent
  Highest studied dose determined to be safe, tablet: 400 mg b.i.d.
[1]; two patients
  Patients permanently discontinued owing to DLT: 5.1%
[2]
  selectivity for MET kinase versus other kinases: 10 000 fold
Advanced solid tumors
  Best overall response of SD: 18.2%
[3]; 21 patients
  Patients with one or more dose interruptions: 47.7%
[3]; 26 of 44 patients
  AE requiring dose adjustment and/or interruption: 59.1%
[3]; Japanese patients, overall
  Overall tolerability: well tolerated
[3]; all patients
  Changes in vital signs and ECG intervals: no clinically meaningful changes or trends
  Colitis ulcerative, grade 3/4 suspected to be drug-related: 1 n
  Decreased appetite requiring dose adjustment and/or interruption: 6.8%
  Decreased appetite, suspected to be drug-related: 29.5%
  Depression, grade 3/4 suspected to be drug-related: 1 n
  Diarrhea, suspected to be drug-related: 20.5%
  Hypophosphatemia, grade 3/4 suspected to be drug-related: 1 n
  Increased ALT and AST, grade 3/4 suspected to be drug-related: 1 n
  Increased GGT, grade 3/4 suspected to be drug-related: 1 n
  Increased blood creatinine requiring dose adjustment and/or interruption: 20.5%
  Increased blood creatinine, suspected to be drug-related: 45.5%
  Lung infection, grade 3/4 suspected to be drug-related: 1 n
  Nausea requiring dose adjustment and/or interruption: 13.6%
  Nausea, suspected to be drug-related: 31.8%
  On-treatment deaths (within 28 days after discontinuation): No on‐treatment deaths
  Patients experiencing one or more AE: 95.5%
  QTcB increase from baseline of more than 30 ms: three
  Treatment-emergent prolongation of QTcB of more than 450 ms: three
  Treatment-emergent prolongation of QTcB of more than 480 ms: one
  Vomiting requiring dose adjustment and/or interruption: 6.8%
  Vomiting, suspected to be drug-related: 29.5%
[3]; all patients, n = 44
  AE leading to discontinuation: 4 (9.1) n (%)
  AE requiring dose interruption and/or reduction: 26 (59.1) n (%)
  AE requiring dose interruption and/or reduction, Suspected to be drug-related: 17 (38.6) n (%)
  All deaths (incl. more than 28 days after discontinuation): 1 (2.3) n (%)
  On-treatment deaths (up to 28 d after discontinuation): 0 n (%)
  Patients experiencing ≥1 AE, Suspected to be drug-related: 37 (84.1) n (%)
  SAE: 7 (15.9) n (%)
  SAE, Suspected to be drug-related: 2 (4.5) n (%)
  Total number of patients experiencing ≥1 AE: 42 (95.5) n (%)
[3]; four of 44 patients
  Discontinuation due to AE (all grades): 9.1%
[3]; mainly grade 1/2, 37 patients
  AE suspected to be drug-related: 84.1%
[3]; nine patients
  Patients with dose interrupted only once: 20.5%
[3]; p.o. 400 mg b.i.d. in tablet formulation
  Tolerability: well tolerated
[3]; [7]
  Anemia, All grades: 7 (15.9) n (%)
  Anemia, Grade 3/4: 0 n (%)
  Any AE, All grades: 42 (95.5) n (%)
  Any AE, Grade 3/4: 15 (34.1) n (%)
  Constipation, All grades: 7 (15.9) n (%)
  Constipation, Grade 3/4: 0 n (%)
  Decreased appetite, All grades: 18 (40.9) n (%)
  Decreased appetite, grade 3/4: 3 (6.8) n (%)
  Diarrhea, All grades: 11 (25.0) n (%)
  Diarrhea, Grade 3/4: 0 n (%)
  Edema peripheral, All grades: 9 (20.5) n (%)
  Edema peripheral, Grade 3/4: 1 (2.3) n (%)
  Fatigue, All grades: 7 (15.9) n (%)
  Fatigue, Grade 3/4: 0 n (%)
  Hypoalbuminemia, All grades: 10 (22.7) n (%)
  Hypoalbuminemia, grade 3/4: 2 (4.5) n (%)
  Increased blood creatinine, All grades: 23 (52.3) n (%)
  Increased blood creatinine, Grade 3/4: 0 n (%)
  Malaise, All grades: 8 (18.2) n (%)
  Malaise, Grade 3/4: 0 n (%)
  Nausea, All grades: 21 (47.7) n (%)
  Nausea, Grade 3/4: 0 n (%)
  Pyrexia, All grades: 8 (18.2) n (%)
  Pyrexia, Grade 3/4: 0 n (%)
  Vomiting, All grades: 17 (38.6) n (%)
  Vomiting, Grade 3/4: 0 n (%)
[3]; regardless of study drug relationship, 15 patients
  Grade 3/4 AE: 34.1%
[3]; [8]
  Ascites, grade 3/4: 4.5%
  Decreased appetite, all grades: 40.9%
  Decreased appetite, grade 3/4: 6.8%
  Diarrhea, all grades: 25.0%
  Hypoalbuminemia, all grades: 22.7%
  Hypoalbuminemia, grade 3/4: 4.5%
  Hyponatremia, grade 3/4: 9.1%
  Hypophosphatemia, grade 3/4: 4.5%
  Increased GGT, grade 3/4: 4.5%
  Increased blood creatinine, all grades: 52.3%
  Nausea, all grades: 47.7%
  Peripheral edema, all grades: 20.5%
  Vomiting, all grades: 38.6%
[3]; seven patients
  Grade 3/4 AE suspected to be drug-related: 15.9%
[3]; three patients
  Patients with one dose reduction: 6.8%
MET
  IC50: 0.13 nM
[4]
  Effect on MET-dependent tumor models: causes regression
[5]; day 15, tablet
  Median Tmax: 1.0 h
[5]; human, plasma, oral
  Tmax: 1 h
[5]; [9]
  AUC: 11000 ng·h/mL
  Cmax: 1980 ng/mL
[5]; [10]
  AUC: 31400 ng·h/mL
  Cmax: 7570 ng/mL
[5]; pre-dose concentrations generally stable after day 15
  Steady state achieved: ≤ 15 days
[6]
  Cmax geometric mean ratio (tablet vs capsule): 3.0
